We go through 10 molecules from ChEMBL document CHEMBL1127804 (J Med Chem, 1994).

In one test the test system is MCF7. The experiment in a line: Tested for inhibitory concentration against MCF-7 human breast carcinoma cell line. It counts as functional, cell-based. In a few lines: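 MCF-7 breast carcinoma cells were grown in replicate 24-well plates in α-MEM with 10% dialyzed FBS plus epithelial growth factor, hydrocortisone and insulin. Cells were exposed for 72 h at 37 °C under 6.5% CO2 and counted electronically with a Coulter counter. IC50 was estimated from semilog plots using averaged data from a single experiment on replicate plates.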

The test system of the next test is SCC-25. The experiment in a line: Tested for inhibitory concentration against human SCC25 cell line. It counts as functional, cell-based. The method, boiled down: (§1)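 SCC VII (murine) or SCC25 (human) squamous carcinoma cells were plated at 2×10^3/well in DME with 10% FBS for 24 h at 37 °C, 5% CO2. Drug was added at 10 concentrations from 0.1 nM to 3 μM for a further 72 h. Growth was read by sulforhodamine B protein stain at 530 nm.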

The target in test [1] is T1, Dihydrofolate reductase (Homo sapiens, UniProt P00374).
T1 sequence (P00374 whole entry): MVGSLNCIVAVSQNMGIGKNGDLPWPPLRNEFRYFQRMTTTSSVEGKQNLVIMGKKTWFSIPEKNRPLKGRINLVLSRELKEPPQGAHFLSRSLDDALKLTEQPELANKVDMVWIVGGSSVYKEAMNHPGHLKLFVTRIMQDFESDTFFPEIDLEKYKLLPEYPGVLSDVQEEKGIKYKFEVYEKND
The experiment in a line: Tested for inhibitory concentration against human dihydrofolate reductase(DHFR).

For a further test, the system named is SCC-7. The experiment in a line: Tested for inhibitory concentration against SCC-VII murine squamous carcinoma cell line. It counts as functional, cell-based. Conditions: Mus musculus. In a few lines:
as §1

In test [2] the test system is CCRF-CEM. The experiment in a line: Tested for the inhibition of [14C]-DDATHF influx in CCRF-CEM cells of human leukemic lymphoblast. The format is functional, cell-based. The method, boiled down: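 Influx of (6R)-[14C]DDATHF (2 μM) into wild-type CCRF-CEM human leukemic lymphoblasts was measured with the inhibitor present. Ki was calculated from Dixon plots and reported as mean ± SE of two to seven separate experiments.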

Test [3] has as its system CCRF-CEM. The experiment in a line: Tested for inhibition of [14C]-DDATHF influx in CEM/MTX cells of human leukemic lymphoblasts. The format is functional, cell-based. In a few lines:
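Influx of (6R)-[14C]DDATHF (2 μM) into CEM/MTX cells was measured. Before the assay, cells normally kept in 1 μM MTX were held out of MTX for 3–4 generations. Ki came from Dixon plots and is given as mean ± SE of two to seven separate experiments.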

The nature of test [4]: Ratio between Ki values of CCRF-CEM and CEM/MTX. The format is functional.
Test [5] concerns CCRF-CEM. The experiment in a line: Tested for inhibitory concentration of cell growth against CCRF-CEM cell lines of human leukemic lymphoblast.
For test [6], the system named is CCRF-CEM. The experiment in a line: cells. The conditions noted are these: Homo sapiens.
Test [7] deals with CCRF-CEM. The experiment in a line: Tested in vitro for relative activity against CCRF-CEM human Leukemic lymphoblast by using TS as primary target. The format is functional.
The subject of test [8] is CCRF-CEM. The experiment in a line: Tested in vitro for inhibitory concentration against CCRF-CEM human Leukemic lymphoblast by using TS as primary target. The format is functional, cell-based.
In test [9] the target is T1, Dihydrofolate reductase. The experiment in a line: rested for inhibitory concentration against human dihydrofolate reductase(DHFR).

A word on the IC50: it is the concentration that gives 50% inhibition. High values mean weaker potency, low ones greater potency. Usually Ki stands for a dissociation constant, usually derived from enzyme kinetics or from competition with a known ligand. Read a low Ki as higher affinity.

With `Nc1nc(N)c2nc(CNc3ccc(C(=O)NC(CCNC(=O)c4ccccc4C(=O)O)C(=O)O)cc3)cnc2n1` (stereo not given), the IC50 was determined as 6 nM in the test on MCF7, 12.9 nM in the test with SCC-25, 11.6 nM on Dihydrofolate reductase [1] and 19 nM in the test with SCC-7.

As for `Nc1nc(=O)c2nc(CNc3ccc(C(=O)N[C@@H](CCC(=O)O)C(=O)O)cc3)cnc2[nH]1` [FOLIC ACID], the Ki with CCRF-CEM [2] amounted to 167 µM; with CCRF-CEM [3], 8.95 µM. Moreover, in test [4], the Ratio is 0.054.

With `Nc1nc(N)c2nc(CNc3ccc(C(=O)NC(CCCNC(=O)c4ccccc4C(=O)O)C(=O)O)cc3)cnc2n1` (stereo not given), the Ki in the test with CCRF-CEM [2] amounted to 0.65 µM; in the test on CCRF-CEM [3], 0.44 µM. The IC50 with MCF7 was 0.7 nM; with CCRF-CEM [5], 1.08 nM; in the test on SCC-25 it was 1 nM; against Dihydrofolate reductase [1] it was 12.2 nM; with CCRF-CEM [6], 110 nM; in the test on SCC-7 it was 0.89 nM. In addition, the Ratio in test [4] worked out at 0.68.

As for `CN(Cc1cnc2nc(N)nc(N)c2n1)c1ccc(C(=O)N[C@@H](CCC(=O)O)C(=O)O)cc1` [METHOTREXATE], the Ki in the test on CCRF-CEM [2] turned out to be 4.48 µM; in the test on CCRF-CEM [3], 9.74 µM. Besides, the IC50 in the test on CCRF-CEM [5] stood at 10.5 nM; in the test with CCRF-CEM [6], 2550 nM; with SCC-7 it was 5.8 nM.

`CN(Cc1ccc2[nH]c(C=O)nc(=O)c2c1)c1ccc(C(=O)NC(CCC(=O)O)C(=O)O)s1` (stereo not given) showed a Relative activity in the test with CCRF-CEM [7] of 23. In the test with CCRF-CEM [8], this molecule displayed a 50% inhibitory concentration (IC50) of 4.7 nM.

As to `Nc1nc(N)c2nc(CNc3ccc(C(=O)NC(CCCCNC(=O)c4ccccc4C(=O)O)C(=O)O)cc3)cnc2n1` (stereo not given), the IC50 is 2 nM with MCF7, 17.9 nM in the test on SCC-25, 4 nM in the test on SCC-7 and 11.4 nM on Dihydrofolate reductase [9].

With `Nc1nc(N)c2nc(CNc3c(Cl)cc(C(=O)NC(CCCNC(=O)c4ccccc4C(=O)O)C(=O)O)cc3Cl)cnc2n1` (stereo not given), the IC50 was determined as 2.5 nM in the test on SCC-25, 10.2 nM against Dihydrofolate reductase [1] and 1.6 nM with SCC-7.

Take `Nc1nc(N)c2nc(CNc3ccc(C(=O)N[C@@H](CCC(=O)O)C(=O)O)cc3)cnc2n1` [AMINOPTERIN]: the IC50 stood at 6.9 nM with SCC-25 and 4 nM with SCC-7.

Regarding `COc1cc(NCc2ccc3nc(N)nc(N)c3c2C)cc(OC)c1OC` [TRIMETREXATE], the values for the IC50 in the test with SCC-25 and in the test with SCC-7 were 8 nM and 6.3 nM, respectively.

`Nc1nc(=O)c2c([nH]1)NCC(CNc1ccc(C(=O)N[C@@H](CCC(=O)O)C(=O)O)cc1)N2C=O` (stereo not given in full) [LEUCOVORIN] showed an inhibitory constant (Ki) in the test on CCRF-CEM [3] of 0.74 µM.
